In test [1] the test system is Human immunodeficiency virus 2. The test is described as follows: Effective concentration required to inhibit HIV-2 induced cytopathicity in MT-4 cell culture by 50%. It counts as functional, organism-based. The following applies: Human immunodeficiency virus 2, MT4. In a few lines: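 MT-4 cells at 3 × 10⁵/mL infected with HIV-1 or HIV-2 at ~100 CCID₅₀ per mL, mixed 1:1 with compound dilutions. Cytopathicity read by trypan blue dye exclusion after 5 days. EC₅₀ is the concentration giving 50% protection against the virus-induced loss of cell viability.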
On the technique in general: Cytopathic effects are the visible damage that an infection or toxin causes in cultured cells.

In a further test the test system is MT4. The test can be described thus: Cytotoxic concentration required to inhibit MT-4 cell proliferation by 50%. The class given is functional. The following applies: Homo sapiens. The procedure, abridged:
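Mock-infected MT-4 cells (3 × 10⁵/mL) incubated with compound dilutions; CC₅₀ is the concentration that reduces the number of viable MT-4 cells by 50%.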

The next test has as its system CCRF-CEM. The test can be described thus: Cytostatic concentration required to inhibit CEM cell proliferation by 50%. The following applies: Homo sapiens. The class given is functional. The procedure, abridged: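 CEM cells (4 × 10⁵/mL) exposed to compound dilutions without virus; CC₅₀ is the concentration that inhibits CEM cell proliferation by 50%.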
For test [2], the system named is Human immunodeficiency virus 2. The test can be described thus: Effective concentration required to inhibit HIV-2 induced cytopathicity in CEM cell culture by 50%. The class given is functional, organism-based. The following applies: Human immunodeficiency virus 2, CCRF-CEM. The procedure, abridged:
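CEM cells at 4 × 10⁵/mL infected with HIV-1 or HIV-2 at ~100 CCID₅₀ per mL, mixed 1:1 with compound dilutions. Giant cell formation scored microscopically after 4 days. EC₅₀ is the concentration inhibiting virus-induced cytopathicity by 50%.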

The nature of test [3]: Effective concentration required to inhibit HIV-1 induced cytopathicity in MT-4 cell culture by 50%. The following applies: mt4.

pEC50: −log10 of the molar value.

The source of these data is ChEMBL document CHEMBL1135765, “Synthesis of 3' '-substituted TSAO derivatives with anti-HIV-1 and anti-HIV-2 activity through an efficient palladium-catalyzed cross-coupling approach” (J Med Chem, 2002).

With `Cc1cn([C@@H]2O[C@H](CO[Si](C)(C)C(C)(C)C)[C@@]3(OS(=O)(=O)C(c4ccccc4)=C3N)[C@H]2O[Si](C)(C)C(C)(C)C)c(=O)n(C)c1=O`, the pEC50 – broadly, the negative decadic logarithm of the EC50, by convention in mol/L – in test [1] is less than 4.30. The CC50 (usually the concentration at which the toxic effect on the cells reaches its halfway point) in the test with MT4 is 24 µM; in the test with CCRF-CEM it was 65 µM.

With `Cc1cn([C@@H]2O[C@H](CO[Si](C)(C)C(C)(C)C)[C@@]3(OS(=O)(=O)C(Br)=C3N)[C@H]2O[Si](C)(C)C(C)(C)C)c(=O)[nH]c1=O`, the pEC50 in test [2] and in test [1] was less than 5.00 each time. Besides, the figures for the CC50 with MT4 and with CCRF-CEM were 18 µM and 17 µM, respectively.

`Cc1cn([C@@H]2O[C@H](CO[Si](C)(C)C(C)(C)C)[C@@]3(OS(=O)(=O)C(c4ccccc4)=C3N)[C@H]2O[Si](C)(C)C(C)(C)C)c(=O)[nH]c1=O`: the negative logarithm of the EC50 (pEC50) in test [2] is less than 5.70; in test [1] it was less than 4.30. Also, the half-maximal cytotoxic concentration (CC50) was 55 µM in the test on MT4 and 37 µM in the test on CCRF-CEM.

Turning to `Cc1cn([C@@H]2O[C@H](CO[Si](C)(C)C(C)(C)C)[C@@]3(OS(=O)(=O)C=C3N)[C@H]2O[Si](C)(C)C(C)(C)C)c(=O)n(C)c1=O`, the pEC50 in test [2] and in test [1] was less than 3.60 throughout. The same compound returned a CC50 with MT4 of 230 µM.

`CC#CC1=C(N)[C@@]2(OS1(=O)=O)[C@@H](CO[Si](C)(C)C(C)(C)C)O[C@@H](n1cc(C)c(=O)n(C)c1=O)[C@@H]2O[Si](C)(C)C(C)(C)C`: the pEC50 in test [2] and in test [1] was less than 5.70 throughout. Moreover, the CC50 was 3.3 µM in the test with MT4 and 5 µM with CCRF-CEM.

For the compound `Cc1cn([C@@H]2O[C@H](CO[Si](C)(C)C(C)(C)C)[C@@]3(OS(=O)(=O)C(/C=C/CO)=C3N)[C@H]2O[Si](C)(C)C(C)(C)C)c(=O)n(C)c1=O`, the pEC50 in test [2] was 5.24; in test [1], less than 5.00. For the same compound, the CC50 in the test on MT4 came to 13 µM; in the test on CCRF-CEM it was 18 µM.

With `COC(=O)/C=C/C1=C(N)[C@@]2(OS1(=O)=O)[C@@H](CO[Si](C)(C)C(C)(C)C)O[C@@H](n1cc(C)c(=O)n(C)c1=O)[C@@H]2O[Si](C)(C)C(C)(C)C`, the negative-log EC50 (pEC50) in test [2] is less than 5.70; in test [1], less than 5.00. Moreover, the 50% cytotoxic concentration (CC50) turned out to be 55 µM with MT4 and 37 µM in the test on CCRF-CEM.

On to `Cc1cn([C@@H]2O[C@H](CO[Si](C)(C)C(C)(C)C)[C@@]3(OS(=O)(=O)C(I)=C3N)[C@H]2O[Si](C)(C)C(C)(C)C)c(=O)n(C)c1=O`, for which the results for the pEC50 in test [2] and in test [1] were less than 5.70 and less than 5.00, respectively. Also, the CC50 in the test on MT4 amounted to 3.9 µM; in the test on CCRF-CEM it was 5.6 µM.

On to `Cc1cn([C@@H]2O[C@H](CO[Si](C)(C)C(C)(C)C)[C@@]3(OS(=O)(=O)C(/C=C/CO)=C3N)[C@H]2O[Si](C)(C)C(C)(C)C)c(=O)[nH]c1=O`, for which the values for the pEC50 in test [2] and in test [1] were 5.92 and 5.27, respectively. In addition, the CC50 in the test on MT4 came out at 17 µM; in the test with CCRF-CEM, 18 µM.

As to `CC1=C(N)[C@@]2(OS1(=O)=O)[C@@H](CO[Si](C)(C)C(C)(C)C)O[C@@H](n1cc(C)c(=O)n(C)c1=O)[C@@H]2O[Si](C)(C)C(C)(C)C`, the values for the negative logarithm of the EC50 (pEC50) in test [2] and in test [1] were less than 4.30 and less than 3.60, respectively. The CC50 in the test on MT4 is greater than 250 µM; in the test on CCRF-CEM, 10 µM.

For `Cc1cn([C@@H]2O[C@H](CO[Si](C)(C)C(C)(C)C)[C@@]3(OS(=O)(=O)C(Cl)=C3N)[C@H]2O[Si](C)(C)C(C)(C)C)c(=O)[nH]c1=O`, the negative logarithm of the EC50 (pEC50) in test [2] and in test [1] was less than 5.00 throughout. Further, the CC50 in the test on MT4 came to 5.4 µM; in the test with CCRF-CEM, 7 µM.

For `COC(=O)/C=C/C1=C(N)[C@@]2(OS1(=O)=O)[C@@H](CO[Si](C)(C)C(C)(C)C)O[C@@H](n1cc(C)c(=O)[nH]c1=O)[C@@H]2O[Si](C)(C)C(C)(C)C`, the results for the pEC50 in test [2] and in test [1] were 5.14 and 5.00, respectively. For the same compound, the figures for the CC50 in the test with MT4 and with CCRF-CEM were 29 µM and 39 µM, respectively.

Regarding `CCOC(=O)/C=C/C1=C(N)[C@@]2(OS1(=O)=O)[C@@H](CO[Si](C)(C)C(C)(C)C)O[C@@H](n1cc(C)c(=O)[nH]c1=O)[C@@H]2O[Si](C)(C)C(C)(C)C`, the pEC50 in test [2] is less than 5.00; in test [1] it was less than 4.30. Also, the CC50 worked out at 40 µM in the test on MT4 and 174 µM in the test with CCRF-CEM.

With `C=CCNC1=CS(=O)(=O)O[C@@]12[C@@H](CO[Si](C)(C)C(C)(C)C)O[C@@H](n1cc(C)c(=O)n(C)c1=O)[C@@H]2O[Si](C)(C)C(C)(C)C`, the pEC50 in test [2] and in test [1] was less than 4.30 in each case. In addition, the CC50 with MT4 worked out at 25 µM; in the test on CCRF-CEM, 126 µM.

On to `C=CC1=C(N)[C@@]2(OS1(=O)=O)[C@@H](CO)O[C@@H](n1cc(C)c(=O)[nH]c1=O)[C@@H]2O[Si](C)(C)C(C)(C)C`, for which the pEC50 in test [2] and in test [1] was less than 4.30 throughout. Besides, the 50% cytotoxic concentration (CC50) in the test on MT4 worked out at 47 µM; in the test with CCRF-CEM, 76 µM.

Turning to `Cc1cn([C@@H]2O[C@H](CO[Si](C)(C)C(C)(C)C)[C@@]3(OS(=O)(=O)C(c4ccsc4)=C3N)[C@H]2O[Si](C)(C)C(C)(C)C)c(=O)n(C)c1=O`, the pEC50 in test [2] and in test [1] was less than 5.70 each time. Besides, the CC50 in the test on MT4 came out at 3.9 µM; with CCRF-CEM, 33 µM.

On to `CNC1=C(C)S(=O)(=O)O[C@@]12[C@@H](CO[Si](C)(C)C(C)(C)C)O[C@@H](n1cc(C)c(=O)n(C)c1=O)[C@@H]2O[Si](C)(C)C(C)(C)C`, for which the negative logarithm of the EC50 (pEC50) in test [2] and in test [1] was less than 3.60 in each case. Also, the figures for the CC50 in the test with MT4 and in the test with CCRF-CEM were greater than 250 µM and 234 µM, respectively.

With `Cc1cn([C@@H]2O[C@H](CO[Si](C)(C)C(C)(C)C)[C@@]3(OS(=O)(=O)C(I)=C3N)[C@H]2O[Si](C)(C)C(C)(C)C)c(=O)[nH]c1=O`, the pEC50 in test [2] and in test [1] was less than 5.70 throughout. Also, the results for the CC50 in the test with MT4 and in the test on CCRF-CEM were 4.3 µM and 4 µM, respectively.

`C=CC1=C(N)[C@@]2(OS1(=O)=O)[C@@H](CO[Si](C)(C)C(C)(C)C)O[C@@H](n1cc(C)c(=O)[nH]c1=O)[C@@H]2O[Si](C)(C)C(C)(C)C`: the pEC50 in test [2] is 5.40; in test [1], 5.48. The results for the CC50 in the test on MT4 and in the test with CCRF-CEM were 24 µM and 36 µM, respectively.

Regarding `Cc1cn([C@@H]2O[C@H](CO[Si](C)(C)C(C)(C)C)C3(OS(=O)(=O)C=C3N)[C@H]2O[Si](C)(C)C(C)(C)C)c(=O)[nH]c1=O` (stereo partly specified), the values for the pEC50 in test [2], in test [1] and in test [3] were less than 5.00, less than 5.00 and 7.22, respectively. The compound further showed a CC50 in the test with MT4 of 12 µM.

Turning to `C=CCC1=C(N)[C@@]2(OS1(=O)=O)[C@@H](CO[Si](C)(C)C(C)(C)C)O[C@@H](n1cc(C)c(=O)n(C)c1=O)[C@@H]2O[Si](C)(C)C(C)(C)C`, the pEC50 in test [2] and in test [1] was less than 4.30 throughout. In addition, the CC50 in the test with MT4 worked out at 82 µM; in the test on CCRF-CEM it was 45 µM.

In the case of `Cc1cn([C@@H]2O[C@H](CO[Si](C)(C)C(C)(C)C)[C@@]3(OS(=O)(=O)C(CC(N)=O)=C3NCC(N)=O)[C@H]2O[Si](C)(C)C(C)(C)C)c(=O)n(C)c1=O`, the pEC50 in test [2] and in test [1] was less than 5.70 in each case. In addition, the cytotoxic concentration (CC50) with MT4 worked out at 3.2 µM; in the test with CCRF-CEM it was 3.9 µM.
